# Measurements taken from ChEMBL document CHEMBL5303300, “EUbOPEN Chemogenomics Library - Multiplex” (2023).
# Where “and” joins values, the source holds several entries; their conditions need not be identical. Equal values may be shown once.
# Tests used:
# Type in all cases: toxicity, cell-based
# HEK-293T = assay: Multiplex assay against HEK293T; settings: human, number of replicates 2
# How it was run: (§1)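 Cells were classed with CellPathfinder machine-learning gating, first as Hoechst high-intensity objects or normal cells, then (normal cells) as healthy, pyknosed or fragmented nuclei, and finally (pyknosed cells) as mitotic or apoptotic. Staining of live cells at seeding used Hoechst33342, BioTracker Green Microtubule Cytoskeleton Dye, MitoTracker Red and Annexin V Alexa Fluor 680, with imaging on a CQ1 microscope at 37°C and 5% CO2 after compound addition. Tubulin, mitochondrial-mass and membrane-permeability phenotypes are per cents of healthy-nucleus cells.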
# U2OS = assay: Multiplex assay against U2OS; settings: human, number of replicates 2; how it was run: as §1
# Fibroblast = assay: Multiplex assay against human fibroblast; settings: number of replicates 2; how it was run: as §1
# [1] = 12 h, 1 µM, compound concentration 1 uM
# [2] = 12 h, 10 µM, compound concentration 10 uM
# [3] = 24 h, 1 µM, compound concentration 1 uM
# [4] = 24 h, 10 µM, compound concentration 10 uM
# [5] = 48 h, 1 µM, compound concentration 1 uM
# [6] = 48 h, 10 µM, compound concentration 10 uM
compound,measurement,setting,value
CCc1cnn2c(NCc3ccc[n+]([O-])c3)cc(N3CCCCC3CCO)nc12 (stereo not drawn),Population Apoptotic (%),HEK-293T; [1],70% and 62%
same,Population Fragmented Nuclei (%),HEK-293T; [1],3% and 2%
same,Population Healthy Nuclei (%),HEK-293T; [1],83% and 90%
same,Population Hoechst High Intensity Objects (%),HEK-293T; [1],9% and 7%
same,Population Membrane Permeable-Phenotype (%),HEK-293T; [1],0% and 1%
same,Population Mitochondria Different-Phenotype (%),HEK-293T; [1],47% and 51%
same,Population Mitotic Cells (%),HEK-293T; [1],29% and 37%
same,Population Normal (%),HEK-293T; [1],90% and 92%
same,Population Pyknosed Nuclei (%),HEK-293T; [1],12% and 7%
same,Population Tubulin-Different-Phenotype (%),HEK-293T; [1],70% and 75%
same,Total Cell Count,HEK-293T; [1],349 and 339
same,Population Apoptotic (%),HEK-293T; [2],52% and 86%
same,Population Fragmented Nuclei (%),HEK-293T; [2],3%
same,Population Healthy Nuclei (%),HEK-293T; [2],89% and 90%
same,Population Hoechst High Intensity Objects (%),HEK-293T; [2],13%
same,Population Membrane Permeable-Phenotype (%),HEK-293T; [2],2% and 1%
same,Population Mitochondria Different-Phenotype (%),HEK-293T; [2],59% and 57%
same,Population Normal (%),HEK-293T; [2],86%
same,Population Pyknosed Nuclei (%),HEK-293T; [2],7% and 6%
same,Population Tubulin-Different-Phenotype (%),HEK-293T; [2],86%
same,Total Cell Count,HEK-293T; [2],345 and 378
same,Population Apoptotic (%),HEK-293T; [3],74% and 68%
same,Population Fragmented Nuclei (%),HEK-293T; [3],3% and 2%
same,Population Healthy Nuclei (%),HEK-293T; [3],86%
same,Population Hoechst High Intensity Objects (%),HEK-293T; [3],10% and 11%
same,Population Membrane Permeable-Phenotype (%),HEK-293T; [3],1% and 0%
same,Population Mitochondria Different-Phenotype (%),HEK-293T; [3],60% and 52%
same,Population Mitotic Cells (%),HEK-293T; [3],25% and 31%
same,Population Normal (%),HEK-293T; [3],89% and 88%
same,Population Pyknosed Nuclei (%),HEK-293T; [3],10% and 11%
same,Population Tubulin-Different-Phenotype (%),HEK-293T; [3],70% and 67%
same,Total Cell Count,HEK-293T; [3],295 and 327
same,Population Apoptotic (%),HEK-293T; [4],47% and 79%
same,Population Fragmented Nuclei (%),HEK-293T; [4],4% and 3%
same,Population Healthy Nuclei (%),HEK-293T; [4],88%
same,Population Hoechst High Intensity Objects (%),HEK-293T; [4],18% and 17%
same,Population Membrane Permeable-Phenotype (%),HEK-293T; [4],0%
same,Population Mitochondria Different-Phenotype (%),HEK-293T; [4],70% and 67%
same,Population Mitotic Cells (%),HEK-293T; [4],52% and 20%
same,Population Normal (%),HEK-293T; [4],81% and 82%
same,Population Pyknosed Nuclei (%),HEK-293T; [4],6% and 8%
same,Population Tubulin-Different-Phenotype (%),HEK-293T; [4],83% and 85%
same,Total Cell Count,HEK-293T; [4],300 and 355
same,Population Apoptotic (%),HEK-293T; [5],68% and 80%
same,Population Fragmented Nuclei (%),HEK-293T; [5],4% and 3%
same,Population Healthy Nuclei (%),HEK-293T; [5],85% and 80%
same,Population Hoechst High Intensity Objects (%),HEK-293T; [5],11% and 13%
same,Population Membrane Permeable-Phenotype (%),HEK-293T; [5],0%
same,Population Mitochondria Different-Phenotype (%),HEK-293T; [5],71% and 75%
same,Population Mitotic Cells (%),HEK-293T; [5],32% and 19%
same,Population Normal (%),HEK-293T; [5],88% and 86%
same,Population Pyknosed Nuclei (%),HEK-293T; [5],10% and 16%
same,Population Tubulin-Different-Phenotype (%),HEK-293T; [5],74% and 67%
same,Total Cell Count,HEK-293T; [5],268 and 257
same,Population Apoptotic (%),HEK-293T; [6],43% and 68%
same,Population Fragmented Nuclei (%),HEK-293T; [6],1% and 5%
same,Population Healthy Nuclei (%),HEK-293T; [6],91% and 87%
same,Population Hoechst High Intensity Objects (%),HEK-293T; [6],19% and 20%
same,Population Membrane Permeable-Phenotype (%),HEK-293T; [6],1% and 0%
same,Population Mitochondria Different-Phenotype (%),HEK-293T; [6],74% and 73%
same,Population Mitotic Cells (%),HEK-293T; [6],56% and 31%
same,Population Normal (%),HEK-293T; [6],80% and 79%
same,Population Pyknosed Nuclei (%),HEK-293T; [6],6% and 7%
same,Population Tubulin-Different-Phenotype (%),HEK-293T; [6],83%
same,Total Cell Count,HEK-293T; [6],292 and 309
same,Population Apoptotic (%),U2OS; [1],58% and 91%
same,Population Healthy Nuclei (%),U2OS; [1],22% and 40%
same,Population Hoechst High Intensity Objects (%),U2OS; [1],0%
same,Population Membrane Permeable-Phenotype (%),U2OS; [1],25% and 12%
same,Population Mitochondria Different-Phenotype (%),U2OS; [1],12% and 2%
same,Population Normal (%),U2OS; [1],100%
same,Population Pyknosed Nuclei (%),U2OS; [1],34% and 49%
same,Population Tubulin-Different-Phenotype (%),U2OS; [1],75% and 86%
same,Population Apoptotic (%),U2OS; [2],78% and 66%
same,Population Fragmented Nuclei (%),U2OS; [2],17% and 14%
same,Population Healthy Nuclei (%),U2OS; [2],40% and 47%
same,Population Hoechst High Intensity Objects (%),U2OS; [2],0%
same,Population Mitochondria Different-Phenotype (%),U2OS; [2],11% and 0%
same,Population Mitotic Cells (%),U2OS; [2],21% and 33%
same,Population Normal (%),U2OS; [2],100%
same,Population Pyknosed Nuclei (%),U2OS; [2],42% and 38%
same,Population Tubulin-Different-Phenotype (%),U2OS; [2],44% and 76%
same,Population Apoptotic (%),U2OS; [3],100%
same,Population Healthy Nuclei (%),U2OS; [3],20% and 30%
same,Population Hoechst High Intensity Objects (%),U2OS; [3],0% and 1%
same,Population Membrane Permeable-Phenotype (%),U2OS; [3],20% and 10%
same,Population Mitotic Cells (%),U2OS; [3],0%
same,Population Normal (%),U2OS; [3],100% and 98%
same,Population Pyknosed Nuclei (%),U2OS; [3],32% and 53%
same,Population Tubulin-Different-Phenotype (%),U2OS; [3],100% and 82%
same,Population Apoptotic (%),U2OS; [4],87% and 82%
same,Population Fragmented Nuclei (%),U2OS; [4],14% and 12%
same,Population Healthy Nuclei (%),U2OS; [4],34% and 33%
same,Population Hoechst High Intensity Objects (%),U2OS; [4],4% and 1%
same,Population Membrane Permeable-Phenotype (%),U2OS; [4],6% and 10%
same,Population Mitochondria Different-Phenotype (%),U2OS; [4],6% and 8%
same,Population Mitotic Cells (%),U2OS; [4],12% and 17%
same,Population Normal (%),U2OS; [4],95% and 98%
same,Population Pyknosed Nuclei (%),U2OS; [4],51% and 53%
same,Population Tubulin-Different-Phenotype (%),U2OS; [4],43% and 63%
same,Population Apoptotic (%),U2OS; [5],100% and 97%
same,Population Healthy Nuclei (%),U2OS; [5],25% and 16%
same,Population Hoechst High Intensity Objects (%),U2OS; [5],0% and 3%
same,Population Membrane Permeable-Phenotype (%),U2OS; [5],12% and 31%
same,Population Mitochondria Different-Phenotype (%),U2OS; [5],25% and 21%
same,Population Mitotic Cells (%),U2OS; [5],0% and 2%
same,Population Normal (%),U2OS; [5],100% and 96%
same,Population Pyknosed Nuclei (%),U2OS; [5],28% and 74%
same,Population Tubulin-Different-Phenotype (%),U2OS; [5],75% and 100%
same,Population Apoptotic (%),U2OS; [6],95% and 82%
same,Population Fragmented Nuclei (%),U2OS; [6],10% and 19%
same,Population Healthy Nuclei (%),U2OS; [6],18% and 11%
same,Population Hoechst High Intensity Objects (%),U2OS; [6],1%
same,Population Mitochondria Different-Phenotype (%),U2OS; [6],45% and 33%
same,Population Normal (%),U2OS; [6],98%
same,Population Pyknosed Nuclei (%),U2OS; [6],71% and 68%
same,Population Tubulin-Different-Phenotype (%),U2OS; [6],81% and 83%
same,Population Apoptotic (%),Fibroblast; [1],35% and 55%
same,Population Fragmented Nuclei (%),Fibroblast; [1],7% and 13%
same,Population Healthy Nuclei (%),Fibroblast; [1],73% and 62%
same,Population Hoechst High Intensity Objects (%),Fibroblast; [1],0%
same,Population Membrane Permeable-Phenotype (%),Fibroblast; [1],3% and 4%
same,Population Mitochondria Different-Phenotype (%),Fibroblast; [1],1% and 0%
same,Population Mitotic Cells (%),Fibroblast; [1],65% and 44%
same,Population Normal (%),Fibroblast; [1],100%
same,Population Pyknosed Nuclei (%),Fibroblast; [1],19% and 23%
same,Population Tubulin-Different-Phenotype (%),Fibroblast; [1],13% and 9%
same,Total Cell Count,Fibroblast; [1],209 and 219
same,Population Apoptotic (%),Fibroblast; [2],42% and 55%
same,Population Fragmented Nuclei (%),Fibroblast; [2],6% and 7%
same,Population Healthy Nuclei (%),Fibroblast; [2],75%
same,Population Hoechst High Intensity Objects (%),Fibroblast; [2],0%
same,Population Membrane Permeable-Phenotype (%),Fibroblast; [2],5% and 7%
same,Population Mitochondria Different-Phenotype (%),Fibroblast; [2],2% and 3%
same,Population Mitotic Cells (%),Fibroblast; [2],57% and 44%
same,Population Normal (%),Fibroblast; [2],99% and 100%
same,Population Pyknosed Nuclei (%),Fibroblast; [2],17% and 16%
same,Population Tubulin-Different-Phenotype (%),Fibroblast; [2],31% and 26%
same,Total Cell Count,Fibroblast; [2],191 and 174
same,Population Apoptotic (%),Fibroblast; [3],59% and 63%
same,Population Fragmented Nuclei (%),Fibroblast; [3],9% and 13%
same,Population Healthy Nuclei (%),Fibroblast; [3],68% and 67%
same,Population Hoechst High Intensity Objects (%),Fibroblast; [3],0%
same,Population Membrane Permeable-Phenotype (%),Fibroblast; [3],7% and 3%
same,Population Mitochondria Different-Phenotype (%),Fibroblast; [3],2% and 0%
same,Population Mitotic Cells (%),Fibroblast; [3],40% and 36%
same,Population Normal (%),Fibroblast; [3],100%
same,Population Pyknosed Nuclei (%),Fibroblast; [3],22% and 19%
same,Population Tubulin-Different-Phenotype (%),Fibroblast; [3],18% and 10%
same,Total Cell Count,Fibroblast; [3],188 and 213
same,Population Apoptotic (%),Fibroblast; [4],68% and 52%
same,Population Fragmented Nuclei (%),Fibroblast; [4],8% and 9%
same,Population Healthy Nuclei (%),Fibroblast; [4],77% and 75%
same,Population Hoechst High Intensity Objects (%),Fibroblast; [4],0%
same,Population Membrane Permeable-Phenotype (%),Fibroblast; [4],10% and 4%
same,Population Mitochondria Different-Phenotype (%),Fibroblast; [4],2% and 6%
same,Population Mitotic Cells (%),Fibroblast; [4],32% and 48%
same,Population Normal (%),Fibroblast; [4],100%
same,Population Pyknosed Nuclei (%),Fibroblast; [4],13% and 15%
same,Population Tubulin-Different-Phenotype (%),Fibroblast; [4],43% and 38%
same,Total Cell Count,Fibroblast; [4],181 and 162
same,Population Apoptotic (%),Fibroblast; [5],65% and 64%
same,Population Fragmented Nuclei (%),Fibroblast; [5],9% and 12%
same,Population Healthy Nuclei (%),Fibroblast; [5],55% and 61%
same,Population Hoechst High Intensity Objects (%),Fibroblast; [5],0%
same,Population Membrane Permeable-Phenotype (%),Fibroblast; [5],8% and 9%
same,Population Mitochondria Different-Phenotype (%),Fibroblast; [5],0% and 3%
same,Population Mitotic Cells (%),Fibroblast; [5],34% and 35%
same,Population Normal (%),Fibroblast; [5],100% and 99%
same,Population Pyknosed Nuclei (%),Fibroblast; [5],35% and 26%
same,Population Tubulin-Different-Phenotype (%),Fibroblast; [5],15% and 17%
same,Total Cell Count,Fibroblast; [5],188 and 216
same,Population Apoptotic (%),Fibroblast; [6],73% and 63%
same,Population Fragmented Nuclei (%),Fibroblast; [6],11% and 6%
same,Population Healthy Nuclei (%),Fibroblast; [6],63%
same,Population Hoechst High Intensity Objects (%),Fibroblast; [6],0%
same,Population Membrane Permeable-Phenotype (%),Fibroblast; [6],14% and 20%
same,Population Mitochondria Different-Phenotype (%),Fibroblast; [6],1% and 4%
same,Population Mitotic Cells (%),Fibroblast; [6],26% and 36%
same,Population Normal (%),Fibroblast; [6],100% and 99%
same,Population Pyknosed Nuclei (%),Fibroblast; [6],25% and 29%
same,Population Tubulin-Different-Phenotype (%),Fibroblast; [6],43% and 41%
same,Total Cell Count,Fibroblast; [6],179 and 149
